Data taken from ChEMBL document CHEMBL5678806, “NMS-P937, an orally available, specific small-molecule polo-like kinase 1 inhibitor with antitumor activity in solid and hematologic malignancies” (Mol Cancer Ther, 2012).

Assays:
CAKI-2 = assay: Antiproliferative activity against human CAKI-2 cells assessed as inhibition of cell growth incubated for 72 hrs by cell-titer glo assay; format: functional, cell-based; conditions: CAKI-2, 72 h
In short: (§1)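 Cells seeded 10,000–30,000/cm² (adherent) or 100,000/mL (suspension) in medium with 10% fetal calf serum; after 24 h treated in duplicate with serial dilutions for 72 h. Viable cells read by CellTiter-Glo luminescence; IC50 from sigmoidal fit; at least two independent experiments.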

COLO 205 = assay: Antiproliferative activity against human COLO 205 cells assessed as inhibition of cell growth incubated for 72 hrs by cell-titer glo assay; format: functional, cell-based; conditions: COLO 205, 72 h; in short: as §1
[1] = target: Ephrin type-B receptor 1 (Homo sapiens) (UniProt P54762); assay: Inhibition of N-terminal 6His-tagged recombinant human EphB1 (564 to end residues) expressed in baculovirus infected Sf21 cells assessed as residual activity at 1 uM relative to control
MDA-MB-453 = assay: Antiproliferative activity against human MDA-MB-453 cells assessed as inhibition of cell growth incubated for 72 hrs by cell-titer glo assay; format: functional, cell-based; conditions: MDA-MB-453, 72 h
In short: (§2)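 Cells seeded at 10,000–30,000/cm² (adherent) or 100,000/mL (nonadherent) in medium with 10% fetal calf serum; after 24 h, treated in duplicate with serial dilutions for 72 h. Viable cell number read by CellTiter-Glo luminescence; IC50 from sigmoidal fit; at least two independent experiments.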

[2] = target: Dual specificity tyrosine-phosphorylation-regulated kinase 2 (Homo sapiens) (UniProt Q92630); assay: Inhibition of 6His-tagged recombinant full-length human DYRK2 expressed in baculovirus infected Sf21 cells assessed as residual activity at 1 uM relative to control
SU-DHL10 = assay: Antiproliferative activity against human SU-DHL-10 cells assessed as inhibition of cell growth incubated for 72 hrs by cell-titer glo assay; format: functional, cell-based; conditions: SU-DHL10, 72 h
[3] = target: Fibroblast growth factor receptor 4 (Homo sapiens) (UniProt P22455); assay: Inhibition of N-terminal His6-tagged recombinant human FGFR4 (442 to 755 residues) expressed in baculovirus infected Sf21 cells assessed as residual activity at 0.1 uM relative to control
HL-60 = assay: Antitumor activity against human HL-60 cells xenografted in nu/nu mouse assessed as efficacy parameter L0 at 60 mg/kg, po administered for 10 days relative to control; format: functional; conditions: time 10 day
A-431 = assay: Antiproliferative activity against human A-431 cells assessed as inhibition of cell growth incubated for 72 hrs by cell-titer glo assay; format: functional, cell-based; conditions: A-431, 72 h; in short: as §1
A-375 = assay: Antiproliferative activity against human A-375 cells assessed as inhibition of cell growth incubated for 72 hrs by cell-titer glo assay; format: functional, cell-based; conditions: A-375, 72 h; in short: as §1
[4] = target: Mitogen-activated protein kinase 1 (Homo sapiens, UniProt P28482); assay: Inhibition of ERK2 (unknown origin) in presence of [gamma-33P]ATP
[5] = target: Dual specificity mitogen-activated protein kinase kinase 7 (Homo sapiens) (UniProt O14733); assay: Inhibition of N-terminal GST-tagged recombinant human MKK7beta (2 to end residues) expressed in E. coli assessed as residual activity at 1 uM relative to control
[6] = target: Macrophage-stimulating protein receptor (Homo sapiens) (UniProt Q04912); assay: Inhibition of N-terminal GST-tagged recombinant human Ron (983 to end residues) expressed in baculovirus infected Sf21 cells assessed as residual activity at 1 uM relative to control
[7] = Clearance in nu/nu mouse at 10 mg/kg, iv by LC-MS analysis; format: ADME, organism-based; conditions: in vivo
[8] = target: Rho-associated protein kinase 2 (Homo sapiens) (UniProt O75116); assay: Inhibition of N-terminal His6-tagged recombinant human ROCK-II (11 to 552 residues) expressed in baculovirus infected Sf21 cells assessed as residual activity at 0.1 uM relative to control
[9] = target: Vascular endothelial growth factor receptor 2 (Homo sapiens, UniProt P35968); assay: Inhibition of VEGFR2 (unknown origin) in presence of [gamma-33P]ATP
[10] = target: Tyrosine-protein kinase Fes/Fps (Homo sapiens) (UniProt P07332); assay: Inhibition of N-terminal His6-tagged recombinant full length human Fes expressed in baculovirus infected Sf21 cells assessed as residual activity at 1 uM relative to control
[11] = target: Tyrosine-protein kinase Lyn (Homo sapiens, UniProt P07948); assay: Inhibition of LYN (unknown origin) in presence of [gamma-33P]ATP
[12] = target: Macrophage colony-stimulating factor 1 receptor (Homo sapiens) (UniProt P07333); assay: Inhibition of N-terminal His6-tagged recombinant human Fms (538 to end residues) expressed in baculovirus infected Sf21 cells assessed as residual activity at 1 uM relative to control
[13] = AUC in Beagle dog at 5 mg/kg, po by LC-MS analysis; format: ADME, organism-based, Canis lupus familiaris; conditions: in vivo
MDA-MB-436 = assay: Antiproliferative activity against human MDA-MB-436 cells assessed as inhibition of cell growth incubated for 72 hrs by cell-titer glo assay; format: functional, cell-based; conditions: MDA-MB-436, 72 h; in short: as §2
[14] = target: Serine/threonine-protein kinase 17A (Homo sapiens) (UniProt Q9UEE5); assay: Inhibition of N-terminal 6His-tagged recombinant full-length human DRAK1 expressed in baculovirus infected Sf21 cells assessed as residual activity at 0.1 uM relative to control
HT-29 = assay: Antiproliferative activity against human HT-29 cells assessed as inhibition of cell growth incubated for 72 hrs by cell-titer glo assay; format: functional, cell-based; conditions: HT-29, 72 h; in short: as §2
[15] = Half-life in Sprague-Dawley rat at 10 mg/kg, iv by LC-MS analysis; format: ADME, organism-based; conditions: in vivo
NCI-H526 = assay: Antiproliferative activity against human NCI-H526 cells assessed as inhibition of cell growth incubated for 72 hrs by cell-titer glo assay; format: functional, cell-based; conditions: NCI-H526, 72 h
In short: (§3)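 Cells from ATCC or ECACC, kept in supplier-recommended medium with 1% penicillin-streptomycin at 37°C, 5% CO₂. Seeded at 10,000–30,000/cm² (adherent) or 100,000/mL (nonadherent) in medium with 10% fetal calf serum. Dosed after 24 h in duplicate with serial dilutions. Viable cells read by CellTiter-Glo 72 h later. IC50 from sigmoidal fit. At least two independent experiments.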

NCI-H82 = assay: Antiproliferative activity against human NCI-H82 cells assessed as inhibition of cell growth incubated for 72 hrs by cell-titer glo assay; format: functional, cell-based; conditions: NCI-H82, 72 h; in short: as §3
LoVo = assay: Antiproliferative activity against human LoVo cells assessed as inhibition of cell growth incubated for 72 hrs by cell-titer glo assay; format: functional, cell-based; in short: as §2
HCT-116 = assay: Antitumor activity against human HCT-116 cells xenografted in nu/nu mouse assessed as tumor growth inhibition at 60 mg/kg administered for 10 days relative to control; format: functional; conditions: HCT-116, 240 h, time 10 day, read-out: TGI
NCI-H322M = assay: Antiproliferative activity against human NCI-H322M cells assessed as inhibition of cell growth incubated for 72 hrs by cell-titer glo assay; format: functional, cell-based; in short: as §3
BXPC-3 = assay: Antiproliferative activity against human BXPC-3 cells assessed as inhibition of cell growth incubated for 72 hrs by cell-titer glo assay; format: functional, cell-based; conditions: BXPC-3, 72 h; in short: as §1

Sequence of Serine/threonine-protein kinase 17A (Homo sapiens) (Q9UEE5 whole entry): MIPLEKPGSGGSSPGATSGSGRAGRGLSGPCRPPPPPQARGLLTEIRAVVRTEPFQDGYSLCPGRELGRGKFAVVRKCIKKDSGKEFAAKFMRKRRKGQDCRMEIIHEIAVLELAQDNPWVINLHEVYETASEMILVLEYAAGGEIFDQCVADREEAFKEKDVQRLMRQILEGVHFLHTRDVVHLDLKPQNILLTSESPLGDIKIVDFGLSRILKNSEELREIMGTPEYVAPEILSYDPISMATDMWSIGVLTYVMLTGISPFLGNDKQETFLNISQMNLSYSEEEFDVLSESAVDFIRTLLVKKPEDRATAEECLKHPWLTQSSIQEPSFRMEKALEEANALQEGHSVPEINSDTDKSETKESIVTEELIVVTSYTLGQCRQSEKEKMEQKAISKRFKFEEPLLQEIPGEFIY
Sequence of Mitogen-activated protein kinase 1 (P28482 whole entry): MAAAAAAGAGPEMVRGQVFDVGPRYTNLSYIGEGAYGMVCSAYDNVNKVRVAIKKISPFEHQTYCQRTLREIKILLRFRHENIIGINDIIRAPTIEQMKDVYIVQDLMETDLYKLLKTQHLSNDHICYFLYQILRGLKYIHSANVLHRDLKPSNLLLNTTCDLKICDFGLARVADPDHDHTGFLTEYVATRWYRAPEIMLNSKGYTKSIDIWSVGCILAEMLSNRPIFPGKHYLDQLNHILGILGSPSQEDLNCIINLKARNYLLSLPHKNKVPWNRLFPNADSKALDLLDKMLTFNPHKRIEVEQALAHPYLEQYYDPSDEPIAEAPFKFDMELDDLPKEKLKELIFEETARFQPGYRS
Sequence of Vascular endothelial growth factor receptor 2 (P35968 whole entry): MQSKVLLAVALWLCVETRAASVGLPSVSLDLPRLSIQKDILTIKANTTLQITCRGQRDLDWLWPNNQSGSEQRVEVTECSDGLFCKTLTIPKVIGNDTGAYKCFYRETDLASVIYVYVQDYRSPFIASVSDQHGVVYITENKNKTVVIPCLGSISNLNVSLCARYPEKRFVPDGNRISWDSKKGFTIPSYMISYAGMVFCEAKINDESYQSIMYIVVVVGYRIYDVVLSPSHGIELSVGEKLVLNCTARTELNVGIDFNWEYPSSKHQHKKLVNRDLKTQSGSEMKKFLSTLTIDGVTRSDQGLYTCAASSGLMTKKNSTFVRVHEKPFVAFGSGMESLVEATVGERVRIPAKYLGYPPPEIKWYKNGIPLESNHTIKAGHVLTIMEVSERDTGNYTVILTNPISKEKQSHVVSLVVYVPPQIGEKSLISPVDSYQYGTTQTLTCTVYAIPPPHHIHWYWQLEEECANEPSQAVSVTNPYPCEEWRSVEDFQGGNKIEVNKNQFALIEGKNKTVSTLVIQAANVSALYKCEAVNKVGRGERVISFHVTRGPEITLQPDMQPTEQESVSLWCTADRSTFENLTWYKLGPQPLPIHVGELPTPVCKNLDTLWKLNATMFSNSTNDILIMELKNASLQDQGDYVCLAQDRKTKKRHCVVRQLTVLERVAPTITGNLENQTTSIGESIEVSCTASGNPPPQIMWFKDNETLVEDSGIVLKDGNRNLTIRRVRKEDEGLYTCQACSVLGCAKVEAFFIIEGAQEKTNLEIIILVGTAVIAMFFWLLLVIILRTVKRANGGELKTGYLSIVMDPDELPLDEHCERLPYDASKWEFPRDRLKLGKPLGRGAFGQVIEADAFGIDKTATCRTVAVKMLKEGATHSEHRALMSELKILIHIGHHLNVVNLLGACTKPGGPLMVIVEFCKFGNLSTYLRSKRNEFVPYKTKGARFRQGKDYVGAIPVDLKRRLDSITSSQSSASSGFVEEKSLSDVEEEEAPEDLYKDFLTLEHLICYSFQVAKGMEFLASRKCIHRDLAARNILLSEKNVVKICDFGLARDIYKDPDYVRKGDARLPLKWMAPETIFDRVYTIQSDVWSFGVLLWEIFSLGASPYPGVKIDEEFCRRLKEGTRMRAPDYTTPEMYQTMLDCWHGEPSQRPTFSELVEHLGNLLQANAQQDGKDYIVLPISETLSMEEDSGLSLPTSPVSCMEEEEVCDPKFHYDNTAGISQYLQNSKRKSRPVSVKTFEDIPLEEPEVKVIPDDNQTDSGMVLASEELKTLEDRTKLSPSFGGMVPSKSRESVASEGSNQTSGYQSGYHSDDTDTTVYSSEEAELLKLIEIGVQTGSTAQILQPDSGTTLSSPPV
Sequence of Dual specificity mitogen-activated protein kinase kinase 7 (Homo sapiens) (O14733 whole entry): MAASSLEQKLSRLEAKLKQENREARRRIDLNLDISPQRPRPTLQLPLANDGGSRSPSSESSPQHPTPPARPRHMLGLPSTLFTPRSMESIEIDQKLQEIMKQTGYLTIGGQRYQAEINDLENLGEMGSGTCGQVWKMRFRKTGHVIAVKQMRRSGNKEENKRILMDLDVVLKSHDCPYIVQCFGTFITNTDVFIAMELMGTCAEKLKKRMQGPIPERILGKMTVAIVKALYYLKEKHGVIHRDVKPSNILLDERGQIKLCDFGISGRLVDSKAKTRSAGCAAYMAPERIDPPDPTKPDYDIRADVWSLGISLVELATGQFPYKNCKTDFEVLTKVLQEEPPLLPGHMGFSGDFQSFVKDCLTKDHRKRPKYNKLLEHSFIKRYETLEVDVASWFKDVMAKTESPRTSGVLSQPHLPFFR
Sequence of Ephrin type-B receptor 1 (Homo sapiens) (P54762 whole entry): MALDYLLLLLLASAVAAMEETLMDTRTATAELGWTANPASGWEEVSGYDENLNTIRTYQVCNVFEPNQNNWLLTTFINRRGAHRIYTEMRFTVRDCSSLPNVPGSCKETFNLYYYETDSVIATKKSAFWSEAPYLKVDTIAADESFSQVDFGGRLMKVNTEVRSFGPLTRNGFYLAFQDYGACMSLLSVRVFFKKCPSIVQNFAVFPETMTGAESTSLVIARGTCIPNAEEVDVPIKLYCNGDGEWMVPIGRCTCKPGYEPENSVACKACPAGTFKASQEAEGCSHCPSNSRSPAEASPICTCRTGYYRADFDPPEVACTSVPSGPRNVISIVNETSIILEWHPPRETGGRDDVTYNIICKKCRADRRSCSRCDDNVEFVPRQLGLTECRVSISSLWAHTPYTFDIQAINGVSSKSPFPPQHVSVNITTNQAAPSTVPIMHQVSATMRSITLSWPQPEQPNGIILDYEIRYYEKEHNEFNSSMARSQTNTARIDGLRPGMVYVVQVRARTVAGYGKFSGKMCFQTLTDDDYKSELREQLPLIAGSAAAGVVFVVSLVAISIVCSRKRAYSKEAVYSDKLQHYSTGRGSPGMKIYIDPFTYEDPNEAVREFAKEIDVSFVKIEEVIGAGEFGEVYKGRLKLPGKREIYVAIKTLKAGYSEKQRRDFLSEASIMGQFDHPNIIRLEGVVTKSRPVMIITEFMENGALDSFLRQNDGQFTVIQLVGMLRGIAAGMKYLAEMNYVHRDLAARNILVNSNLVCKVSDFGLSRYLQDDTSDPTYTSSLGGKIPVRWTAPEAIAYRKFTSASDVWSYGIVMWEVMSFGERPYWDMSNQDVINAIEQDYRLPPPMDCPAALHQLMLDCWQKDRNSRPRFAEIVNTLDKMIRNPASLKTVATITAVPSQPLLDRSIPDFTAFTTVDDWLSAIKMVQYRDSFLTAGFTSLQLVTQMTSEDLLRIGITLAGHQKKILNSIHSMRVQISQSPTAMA
Sequence of Fibroblast growth factor receptor 4 (Homo sapiens) (P22455 22-802 limits assumed): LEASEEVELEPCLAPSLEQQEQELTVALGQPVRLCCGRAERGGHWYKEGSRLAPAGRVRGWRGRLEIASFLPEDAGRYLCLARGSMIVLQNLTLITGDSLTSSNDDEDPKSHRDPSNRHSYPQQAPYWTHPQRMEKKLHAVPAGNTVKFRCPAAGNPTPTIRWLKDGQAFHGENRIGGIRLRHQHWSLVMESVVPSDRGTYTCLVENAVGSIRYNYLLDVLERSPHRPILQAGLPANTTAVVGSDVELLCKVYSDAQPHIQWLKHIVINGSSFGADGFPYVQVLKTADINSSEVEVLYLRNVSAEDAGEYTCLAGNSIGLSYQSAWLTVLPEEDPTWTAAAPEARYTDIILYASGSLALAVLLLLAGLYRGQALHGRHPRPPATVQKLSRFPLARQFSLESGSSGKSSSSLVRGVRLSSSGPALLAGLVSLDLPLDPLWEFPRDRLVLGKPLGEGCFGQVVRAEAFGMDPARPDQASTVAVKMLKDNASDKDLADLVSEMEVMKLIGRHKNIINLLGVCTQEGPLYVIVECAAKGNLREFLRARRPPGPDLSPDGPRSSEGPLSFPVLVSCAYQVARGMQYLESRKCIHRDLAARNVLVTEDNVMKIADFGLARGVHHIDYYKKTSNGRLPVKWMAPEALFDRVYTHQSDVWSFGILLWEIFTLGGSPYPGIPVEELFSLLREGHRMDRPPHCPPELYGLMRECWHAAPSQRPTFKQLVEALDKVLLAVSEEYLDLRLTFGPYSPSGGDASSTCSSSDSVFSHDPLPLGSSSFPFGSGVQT
Sequence of Tyrosine-protein kinase Lyn (P07948 whole entry): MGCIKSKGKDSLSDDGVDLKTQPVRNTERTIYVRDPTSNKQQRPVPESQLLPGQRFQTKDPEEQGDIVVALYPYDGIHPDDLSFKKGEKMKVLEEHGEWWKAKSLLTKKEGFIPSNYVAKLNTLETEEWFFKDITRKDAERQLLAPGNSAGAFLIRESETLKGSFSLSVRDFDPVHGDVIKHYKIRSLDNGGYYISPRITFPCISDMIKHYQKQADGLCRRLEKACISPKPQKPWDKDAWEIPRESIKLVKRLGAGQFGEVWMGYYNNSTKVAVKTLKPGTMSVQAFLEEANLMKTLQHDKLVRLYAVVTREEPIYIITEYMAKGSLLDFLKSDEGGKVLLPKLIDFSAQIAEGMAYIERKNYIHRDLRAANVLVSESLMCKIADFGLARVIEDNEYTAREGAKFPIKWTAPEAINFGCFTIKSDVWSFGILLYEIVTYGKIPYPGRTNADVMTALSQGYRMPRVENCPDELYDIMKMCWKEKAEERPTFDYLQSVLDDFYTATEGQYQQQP

CN1CCN(c2ccc(OC(F)(F)F)c(Nc3ncc4c(n3)-c3c(c(C(N)=O)nn3CCO)CC4)c2)CC1 [ONVANSERTIB]
IC50 (CAKI-2): 83 nM
IC50 (COLO 205): 32 nM
Activity [1]: 75%
IC50 (MDA-MB-453): 90 nM
Activity [2]: 83%
IC50 (SU-DHL10): 43 nM
Activity [3]: 93%
Activity (HL-60): 0.06 g
IC50 (A-431): 59 nM
IC50 (A-375): 40 nM
IC50 [4]: > 10000 nM
Activity [5]: 80%
Activity [6]: 42%
clearance [7]: 39.4 mL/min/kg
Activity [8]: 132%
IC50 [9]: > 10000 nM
Activity [10]: 30%
IC50 [11]: > 10000 nM
Activity [12]: 90%
AUC [13]: 8.1 µM·h
IC50 (MDA-MB-436): 93 nM
Activity [14]: 58%
IC50 (HT-29): 39 nM
half-life [15]: 2.7 h
IC50 (NCI-H526): 31 nM
IC50 (NCI-H82): 16 nM
IC50 (LoVo): 65 nM
inhibition in vivo at 60 mg/kg (HCT-116): 89%
IC50 (NCI-H322M): 183 nM
IC50 (BXPC-3): 117 nM
